Hits are enriched below; roughly 2% of the tested compounds scored in any of these assays.
ARNT TACC3 PPI – disruptors of ARNT/TACC3 protein interaction, primary screen, biochemical, AlphaScreen, single concentration | Transforming acidic coiled-coil-containing protein 3 (Homo sapiens), Q9Y6A5 | hit rate 0.66% among 390,000 | inhibition, % at 9.99 µM | AlphaScreen His-ARNT PAS-B/GST-TACC3 binding, luminescence; TACC3 fragment carries E629A point mutation;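 active = mean inhibition of replicates at least 50% and at least half of replicates each reaching 50%; inconclusive = half or more replicates reach 50% but mean below 50%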;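 note: 0% = complete ARNT plus TACC3 wells and 100% = ARNT alone without TACC3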
HIF act – HIF pathway transcriptional activators, primary screen, cell-based, U2OS HRE-luciferase, luminescence; U2OS HRE-luciferase reporter; normalized: DMSO 0%, desferrioxamine 100%; activation, % at 7.5 µM (by protocol); hit rate 0.32% among 300,000;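 active = mean activation of at least 10% of the iron chelator positive control signal, with at least half of replicates also reaching 10%; inconclusive = mean and replicate majority disagree about reaching 10%; inactive = mean and most replicates under 10%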
T cruzi inh – inhibitors of intracellular T. cruzi growth, primary screen, luminescence, NIH3T3 host cells. T. cruzi beta-gal in NIH3T3, 90 h. inhibition, % (no concentration beside the values). hit rate 1.4% among 300,000;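 active = mean inhibition across valid replicates above about 55%, limit read from the data; inconclusive = mean below that limit but half or more replicates reach it; inactive = mean below it, under half of replicates reach it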;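 note: signal also drops with host cell toxicity which is not excluded here; 0% = plate median of DMSO wells and 100% = zero luminescence signal; higher percent means less beta-gal luminescence so fewer parasites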
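Assay system: NIH/3T3 fibroblasts plus reporter T. cruzi. Amount: NIH/3T3 cells, 5,000 per well. Buffer or medium: DMEM, 2% fetal bovine serum. Doses: compound pinned at 50 nL/well, DMSO. Schedule: ≥90 h infection period, 3 h prior cell attachment. Signal: luminescent β-galactosidase signal after 60 min lysis. Read-out: parasite load inhibition, %.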
AI-2 QS mod – Vibrio harveyi AI-2 quorum sensing modulators, primary screen, JMH597 strain, luminescence/OD600 ratio. activity change, % at 7.5 µM. hit rate 0.4% among 300,000. Vibrio harveyi JMH597 AI-2 luminescence/OD600 ratio, 9 h; stronger effect = lower value; strain lacks LuxN and CqsS sensors; 0 = neutral-control median; in the data active = activity change below about -75%, passing the limit was not always enough; inconclusive = no clear call, values can overlap the other calls;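 note: luminescence divided by OD600 gain over 9 h not by final OD600 alone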
JMH597 growth rt – Vibrio harveyi growth inhibition, confirmation, counter-screen for AI-2 quorum sensing project, JMH597 strain, OD600 absorbance | growth inhibition, % at 7.5 µM | shares compounds with AI-2 QS mod | hit rate 1% among 750 | AID 2726, 2010 | 9 h; lacks LuxN and CqsS sensors;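 active = every replicate shows growth inhibition above 50%; inconclusive = at least half, but not all, replicates pass that cutoff; inactive = fewer than half of replicates pass it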
BB721 lum counter – luminescence inhibition in constitutive-on V. harveyi, confirmation, counter-screen for LuxS inhibitor project, strain BB721, luminescence readout; shares compounds with AI-2 QS mod; Vibrio harveyi BB721 luminescence, 9 h; inhibition, % at 7.5 µM; hit rate 95% among 750;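 active = inhibition above about 80% in every replicate, not just on average, limit read from the data; inconclusive = at least half of replicates past the limit, but not all; inactive = fewer than half of replicates past the limit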
BB721 growth – growth inhibition of V. harveyi BB721, confirmation, cytotoxicity control for AI-2 quorum sensing inhibitors, strain BB721, absorbance OD600 | AID 2728, 2010 | growth inhibition, % at 7.5 µM | Vibrio harveyi BB721 growth, 9 h | hit rate 3% among 750 | shares compounds with AI-2 QS mod;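 active = every replicate shows growth inhibition above 50%; inconclusive = at least half but not all replicates above 50% inhibition; inactive = under half of replicates above 50% inhibition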
AI-2 QS JMH597 – Vibrio harveyi AI-2 signaling luminescence modulation – JMH597 strain, confirmation | shares compounds with AI-2 QS mod | Vibrio harveyi JMH597 AI-2 quorum sensing luminescence, 9 h; luxN and CqsS knockout, AI-2 only | inhibition, % at 7.5 µM | hit rate 97% among 750 | AID 2736, 2010;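 active = every replicate shows more than 75% inhibition of signal versus neutral control wells; inconclusive = half to three quarters of replicates exceed 75% inhibition; inactive = fewer than half of replicates exceed 75% inhibition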
An asterisk follows results filed as active.

`C=CCC(C(=O)OC)(C(=O)OC)c1ccc(C(F)(F)F)cc1[N+](=O)[O-]` gave ARNT TACC3 PPI -5, HIF act -1, T cruzi inh -6 and AI-2 QS mod 9.
Screening COc1ccc(CNC(=S)Nc2ccc(F)c(Cl)c2)cc1 returned ARNT TACC3 PPI -7, HIF act 6, T cruzi inh -9, AI-2 QS mod -84*, JMH597 growth rt 8, BB721 lum counter 92*, BB721 growth 21 and AI-2 QS JMH597 92*.
For COc1ccc(NC(=S)N(CCCN2CCOCC2)Cc2cn(C)c3ccccc23)cc1OC the results were ARNT TACC3 PPI 11, HIF act 0, T cruzi inh 2 and AI-2 QS mod 8.
Screening Cc1noc(C)c1CSCC(=O)N(C)CC(=O)Nc1ccc(Cl)c(C(F)(F)F)c1 returned ARNT TACC3 PPI -2, HIF act -1, T cruzi inh 2, AI-2 QS mod -87*, JMH597 growth rt 13, BB721 lum counter 95*, BB721 growth -4 and AI-2 QS JMH597 96*.
Screening O=C(CN1C(=O)c2ccccc2C1=O)Nc1ccc(S(=O)(=O)NCC2CCCO2)cc1 (stereo not given) returned ARNT TACC3 PPI -2, T cruzi inh -37, AI-2 QS mod -91*, JMH597 growth rt -9, BB721 lum counter 96*, BB721 growth -32 and AI-2 QS JMH597 97*.
O=C(Cc1ccc(Br)cc1)Nc1ccc(S(=O)(=O)N2CCCC2)cc1 was read as ARNT TACC3 PPI -14, HIF act 0, T cruzi inh 10, AI-2 QS mod -96*, JMH597 growth rt 33, BB721 lum counter inconclusive, BB721 growth 3 and AI-2 QS JMH597 99*.
Screening C[C@H](CO)N1C[C@H](C)[C@@H](CN(C)CC2CCCCC2)Oc2ccc(NS(=O)(=O)c3ccccc3)cc2C1=O returned ARNT TACC3 PPI -4.
Screening c1cncc(-c2nnc(SCc3cccc4ccccc34)o2)c1 returned ARNT TACC3 PPI 0, HIF act 0, T cruzi inh -2, AI-2 QS mod -96*, JMH597 growth rt 5, BB721 lum counter 99*, BB721 growth 0 and AI-2 QS JMH597 99*.
Screening O=C(NCCc1c[nH]c2ccccc12)c1ccc(F)cc1F returned HIF act 4, T cruzi inh 1, AI-2 QS mod -82*, JMH597 growth rt 15, BB721 lum counter 95*, BB721 growth 12 and AI-2 QS JMH597 97*.
For CC(=O)N(C)C[C@@H]1Oc2cc(C#Cc3cccnc3)ccc2S(=O)(=O)N([C@@H](C)CO)C[C@H]1C the results were ARNT TACC3 PPI -2.
For NC(=O)C1CCN(CC(=O)Nc2ccc3c(c2)OCCO3)CC1 the results were ARNT TACC3 PPI -6.
For C=CCn1c(CCNC(=O)c2ccc(Cl)c(Cl)c2)nnc1SCCOc1ccc(OC)cc1 the results were ARNT TACC3 PPI 4, HIF act 0, T cruzi inh 5, AI-2 QS mod -84*, JMH597 growth rt 61, BB721 lum counter 90*, BB721 growth 37 and AI-2 QS JMH597 94*.
`NCC(O)COCCC12CC3CC(CC(C3)C1)C2` (stereo not given) gave ARNT TACC3 PPI 2, HIF act -1, T cruzi inh -8 and AI-2 QS mod 2.
Screening COC(=O)c1ccc(NC(=O)CN2C(=O)c3ccccc3S2(=O)=O)cc1 returned HIF act 1, T cruzi inh -1, AI-2 QS mod -90*, JMH597 growth rt 17, BB721 lum counter 96*, BB721 growth 4 and AI-2 QS JMH597 97*.

Compound activity (PubChem BioAssay)
